Results: the M2OR odorant receptor database
Numbering of substitutions follows the chain as printed.

Key:
Conditions in all cases: stereoisomer not certain
OR7G2 (Homo sapiens) = molecular target: T1, OR7G2 (Homo sapiens) (UniProt Q8NG99)
T1 sequence (whole entry): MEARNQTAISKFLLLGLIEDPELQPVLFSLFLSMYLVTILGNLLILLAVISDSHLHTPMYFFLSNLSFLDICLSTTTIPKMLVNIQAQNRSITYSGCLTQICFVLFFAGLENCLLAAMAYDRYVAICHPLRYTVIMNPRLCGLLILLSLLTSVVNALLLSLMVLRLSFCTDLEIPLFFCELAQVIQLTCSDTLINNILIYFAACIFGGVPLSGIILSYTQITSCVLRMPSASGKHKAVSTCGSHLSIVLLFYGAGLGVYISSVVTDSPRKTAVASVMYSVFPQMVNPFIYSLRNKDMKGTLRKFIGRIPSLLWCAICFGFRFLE
In short: (§1)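 Each receptor–molecule pair is labelled responsive or non-responsive (inactive) according to whether the original authors judged the measured signal statistically different from baseline. The data were taken from the main text and supplementary material of published papers and checked for typos and inconsistencies. Assay methods differed by source, with transient luciferase assays in mammalian cell lines being common.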

OR7G3 (Homo sapiens) = molecular target: T2, OR7G3 (Homo sapiens) (UniProt Q8NG95)
T2 sequence (whole entry): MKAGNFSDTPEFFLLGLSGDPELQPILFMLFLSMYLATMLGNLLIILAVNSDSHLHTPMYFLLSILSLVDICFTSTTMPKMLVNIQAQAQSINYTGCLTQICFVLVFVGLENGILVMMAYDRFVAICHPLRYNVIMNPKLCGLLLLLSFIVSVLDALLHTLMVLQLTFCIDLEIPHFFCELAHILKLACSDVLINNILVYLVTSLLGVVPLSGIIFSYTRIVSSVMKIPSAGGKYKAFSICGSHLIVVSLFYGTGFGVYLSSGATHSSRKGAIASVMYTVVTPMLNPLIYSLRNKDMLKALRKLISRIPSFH
In short: as §1

OR8A1 (Homo sapiens) = molecular target: T3, OR8A1 (Homo sapiens) (UniProt Q8NGG7)
T3 sequence (whole entry): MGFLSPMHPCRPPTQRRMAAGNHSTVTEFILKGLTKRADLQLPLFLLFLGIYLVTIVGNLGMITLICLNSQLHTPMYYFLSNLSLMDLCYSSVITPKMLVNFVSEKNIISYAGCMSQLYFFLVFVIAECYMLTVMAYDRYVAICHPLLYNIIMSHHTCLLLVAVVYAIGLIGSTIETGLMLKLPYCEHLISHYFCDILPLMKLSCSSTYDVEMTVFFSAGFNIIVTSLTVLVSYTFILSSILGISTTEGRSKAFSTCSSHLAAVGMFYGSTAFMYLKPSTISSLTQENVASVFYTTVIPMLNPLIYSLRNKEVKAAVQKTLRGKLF
In short: as §1

OR8B12 (Homo sapiens) = molecular target: T4, OR8B12 (Homo sapiens) (UniProt Q8NGG6)
T4 sequence (whole entry): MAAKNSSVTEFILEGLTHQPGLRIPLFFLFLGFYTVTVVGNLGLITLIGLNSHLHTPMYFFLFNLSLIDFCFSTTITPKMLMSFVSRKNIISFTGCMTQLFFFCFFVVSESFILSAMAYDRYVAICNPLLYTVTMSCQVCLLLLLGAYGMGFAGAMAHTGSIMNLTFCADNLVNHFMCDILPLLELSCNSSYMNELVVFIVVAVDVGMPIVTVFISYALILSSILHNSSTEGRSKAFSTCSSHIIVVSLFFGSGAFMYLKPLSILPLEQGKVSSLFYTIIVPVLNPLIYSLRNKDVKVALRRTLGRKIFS
In short: as §1

OR8B2 (Homo sapiens) = molecular target: T5, OR8B2 (Homo sapiens) (UniProt Q96RD0)
T5 sequence (whole entry): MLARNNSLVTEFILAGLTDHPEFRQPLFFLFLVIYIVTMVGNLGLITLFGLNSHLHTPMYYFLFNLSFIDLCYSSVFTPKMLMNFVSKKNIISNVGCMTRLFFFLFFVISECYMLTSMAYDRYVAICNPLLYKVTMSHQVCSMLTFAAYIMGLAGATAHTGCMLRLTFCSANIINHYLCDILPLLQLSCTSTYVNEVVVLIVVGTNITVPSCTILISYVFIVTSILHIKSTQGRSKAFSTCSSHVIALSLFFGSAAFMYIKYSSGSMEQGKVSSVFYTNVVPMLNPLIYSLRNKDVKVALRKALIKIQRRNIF
In short: as §1

OR8B3 (Homo sapiens) = molecular target: T6, OR8B3 (Homo sapiens) (UniProt Q8NGG8)
T6 sequence (whole entry): T5 sequence (whole entry) with R24Q, I34V, T47I, N94Y, R100Q, T205I, T208M
In short: as §1

OR8B4 (Homo sapiens) = molecular target: T7, OR8B4 (Homo sapiens) (UniProt Q96RC9)
T7 sequence (whole entry): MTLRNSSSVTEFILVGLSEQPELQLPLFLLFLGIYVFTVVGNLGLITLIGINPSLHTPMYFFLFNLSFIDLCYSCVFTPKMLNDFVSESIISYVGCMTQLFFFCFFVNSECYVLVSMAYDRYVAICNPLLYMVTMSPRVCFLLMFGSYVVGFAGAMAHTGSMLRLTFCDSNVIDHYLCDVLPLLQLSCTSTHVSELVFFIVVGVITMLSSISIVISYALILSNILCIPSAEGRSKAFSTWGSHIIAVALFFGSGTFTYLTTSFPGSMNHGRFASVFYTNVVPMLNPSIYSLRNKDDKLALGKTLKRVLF
In short: as §1

OR8B8 (Homo sapiens) = molecular target: T8, OR8B8 (Homo sapiens) (UniProt Q15620)
T8 sequence (whole entry): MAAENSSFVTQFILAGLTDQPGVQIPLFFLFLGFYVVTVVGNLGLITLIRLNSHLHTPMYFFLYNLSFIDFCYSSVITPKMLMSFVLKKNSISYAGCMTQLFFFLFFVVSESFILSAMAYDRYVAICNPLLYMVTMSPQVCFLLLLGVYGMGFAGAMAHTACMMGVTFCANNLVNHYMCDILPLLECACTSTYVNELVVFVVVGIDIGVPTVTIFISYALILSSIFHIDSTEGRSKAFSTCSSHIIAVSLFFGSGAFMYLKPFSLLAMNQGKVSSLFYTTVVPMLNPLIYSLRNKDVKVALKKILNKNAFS
In short: as §1

OR8D1 (Homo sapiens) = molecular target: T9, OR8D1 (Homo sapiens) (UniProt Q8WZ84)
T9 sequence (whole entry): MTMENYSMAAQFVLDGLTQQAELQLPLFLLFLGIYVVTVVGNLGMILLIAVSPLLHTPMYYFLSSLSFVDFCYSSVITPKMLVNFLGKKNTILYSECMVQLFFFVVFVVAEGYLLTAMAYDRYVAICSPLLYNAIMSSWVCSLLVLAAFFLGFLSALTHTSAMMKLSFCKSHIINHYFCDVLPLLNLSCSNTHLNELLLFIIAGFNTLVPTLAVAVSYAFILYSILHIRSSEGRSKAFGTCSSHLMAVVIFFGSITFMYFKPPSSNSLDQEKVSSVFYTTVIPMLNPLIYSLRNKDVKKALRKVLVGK
In short: as §1

OR7G2 = system: T10, OR7G2
T10 sequence (whole entry): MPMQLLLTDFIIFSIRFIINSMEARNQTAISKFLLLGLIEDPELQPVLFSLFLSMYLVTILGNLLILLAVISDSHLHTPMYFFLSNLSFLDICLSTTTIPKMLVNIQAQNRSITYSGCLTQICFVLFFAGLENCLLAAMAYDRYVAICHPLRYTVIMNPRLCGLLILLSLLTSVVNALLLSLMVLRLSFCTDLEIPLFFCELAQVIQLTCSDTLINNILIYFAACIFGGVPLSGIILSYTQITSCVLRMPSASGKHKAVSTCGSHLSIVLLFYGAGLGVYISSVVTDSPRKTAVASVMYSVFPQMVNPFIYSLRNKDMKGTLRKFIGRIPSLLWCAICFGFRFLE
In short: as §1

OR7G3 M29V = system: T11, OR7G3 M29V
T11 sequence (whole entry): T2 sequence (whole entry) with M29V
In short: as §1

OR8B2 L164F = system: T12, OR8B2 L164F
T12 sequence (whole entry): T5 sequence (whole entry) with L164F
In short: as §1

OR8B2 S273F = system: T13, OR8B2 S273F
T13 sequence (whole entry): T5 sequence (whole entry) with S273F
In short: as §1

OR8B3 H20R Q24R M114I = system: T14, OR8B3 H20R Q24R M114I
T14 sequence (whole entry): T5 sequence (whole entry) with H20R, I34V, T47I, N94Y, R100Q, M114I, T205I, T208M
In short: as §1

OR8B3 H20R Q24R Y113H = system: T15, OR8B3 H20R Q24R Y113H
T15 sequence (whole entry): T5 sequence (whole entry) with H20R, I34V, T47I, N94Y, R100Q, Y113H, T205I, T208M
In short: as §1

OR8B3 H20R Q24R = system: T16, OR8B3 H20R Q24R
T16 sequence (whole entry): T5 sequence (whole entry) with H20R, I34V, T47I, N94Y, R100Q, T205I, T208M
In short: as §1

OR8B4 = system: T17, OR8B4
T17 sequence (whole entry): T7 sequence (whole entry) with E22G
In short: as §1

OR8B8 L101P = system: T18, OR8B8 L101P
T18 sequence (whole entry): T8 sequence (whole entry) with L101P
In short: as §1

OR8D1 C127G L194P = system: T19, OR8D1 C127G L194P
T19 sequence (whole entry): T9 sequence (whole entry) with C127G, L194P
In short: as §1

OR8D1 L194P = system: T20, OR8D1 L194P
T20 sequence (whole entry): T9 sequence (whole entry) with L194P
In short: as §1

Measured: odorant receptor agonist call;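 further: active if original authors judged signal statistically different from baseline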

CCC(S)C(C)CO (stereo unspecified)
inactive: OR7G2 (Homo sapiens) | OR7G3 (Homo sapiens) | OR8A1 (Homo sapiens) | OR8B12 (Homo sapiens) | OR8B2 (Homo sapiens) | OR8B3 (Homo sapiens) | OR8B4 (Homo sapiens) | OR8B8 (Homo sapiens) | OR8D1 (Homo sapiens)

CCOC(=O)C1CCCCC1
inactive: OR8D1 (Homo sapiens)

CC(C)=CCCC(C)=CCO
inactive: OR8D1 (Homo sapiens)

CCOC(=O)C(C)C
inactive: OR8D1 (Homo sapiens)

CC1=NC(C)C(C)S1 (stereo unspecified)
not listed: OR7G2 (Homo sapiens)
inactive: all other assays above

O=c1ccc2ccccc2o1
inactive: OR8B2 (Homo sapiens) | OR8D1 (Homo sapiens)

CCCCCCC=CCCC=O
not listed: OR7G2 | OR8D1 L194P
inactive: all other assays above
